Measurements taken from the EternaBench riboswitch data.

Test system: MS2 coat protein
Test: apparent Kd, MS2 coat protein; higher = weaker binding; RNA-MaP array; FMN 200 µM where present
Method in brief: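 Designs on Illumina sequencing-chip clusters, transcribed by stalled E. coli RNA polymerase, were exposed to SNAP-549-labelled MS2 coat protein in doubling steps from 0.7 or 1.5 nM up to 3 µM, without and then with constant ligand. The buffer held 100 mM Tris-HCl pH 7.5, 80 mM KCl, 4 mM MgCl2, BSA, DTT, yeast tRNA and Tween-20. Apparent Kd values are medians of filtered per-cluster binding-curve fits to green signal normalised to red-channel RNA signal and control-cluster median Fmax.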

[1] = designed as: ON switch for flavin mononucleotide, no ligand
[2] = ligand present: flavin mononucleotide, designed as: ON switch for flavin mononucleotide
[3] = designed as: OFF switch for flavin mononucleotide, no ligand
[4] = ligand present: flavin mononucleotide, designed as: OFF switch for flavin mononucleotide

| Sequence | apparent Kd [1] | apparent Kd [2] | apparent Kd [3] | apparent Kd [4] |
| --- | --- | --- | --- | --- |
| GUAGGCGACCAGAAGGGUGACAUGAGGAUCACCCAUGUAGAUGUGUUCCCGCUUGGGAGCCGUCCACAGGAUAUGGUUGGUUAU | 49.9 nM | 74.5 nM |  |  |
| UGUCGGAGCAGAGGAUAUUACAUGAGGAUCACCCAUGUAUGAACCAAUAGCUGGAAACAGCCAUGUAAGAAGGCUGCUCCGACA |  |  | 157 nM | 543 nM |
| UGGUACAUGGGAGGAUAUGGGUUGAUAACAUGAGGAUCACCCAUGUUAAAUUUUGCCGAAAGGCACUAGAAGGCCCAUGUACCU | 1130 nM | 142 nM |  |  |
| CGAUAUAUGAAGGGCGAACGCGCACAUGAGGAUCACCCAUGUAGAAGGCGAUCCGCAACGCGGAUCGAGGAUAUAUAGUAUACG |  |  | 32.7 nM | 34 nM |
| GCUCAUAUCACAGGAUAUGGCCAGCAAAUUUGGCCAGAAGGGUGAUUCAUAUUAAAAUCACAUGAGGAUCACCCAUGUACGGCA | 166 nM | 321 nM |  |  |
| GCCUAUUCGUGCAGUUAAGGAGCUCAGGAUAUCGCAAUAACAUGAGGAUCACCCAUGUCCGAAUACGAGAAGGGAGGUCCGACG | 140 nM | 13.9 nM |  |  |
| GGAUCGAAUGUGAGGAUAUACCUAUGGAAACAUAGGUAGAAGGCACAUGAGGAUCACCCAUGUUCCUACGGUCC |  |  | 92.2 nM | 577 nM |
| ACUUGUAAGCAGAAGGCAGUCAUUAUAUUAAUCAUGUAGACAUGAGGAUCACCCAUGUAGAGUACUGAGGAUAUGCAUCGAUAG |  |  | 11 nM | 7.34 nM |
| CCUGGUUGGUAAGGAUAUCCUACACUGUUCUGACCCGUGCAAGCUACAUGAGGAUCACCCAUGUGGGAGAAGGUGCGUCAACGC |  |  | 12.6 nM | 11.7 nM |
| GUCAGCUCGUCAGGAUAUACGUCACUGCUUCGGCAGUGUGGUAAGAUCACAUGAGGAUCACCCAUGUAGAAGGGACGAGCUGAC |  |  | 13.7 nM | 252 nM |
| CGACACCAGACAGGAUAUGCUGGACUUUGUCCAGCAGAAGGGUCUAAACAUGAGGAUCACCCAUGUAUGGUGUCGAAAUUUAAU | 51.1 nM | 8.06 nM |  |  |
| UUCAAAUCGUAGAAGGGUGACAUGAGGAUCACCCAUGUGCAGCAGCCGUGAACGGCCAUGCUGCCACAGGAUAUACGAUGGAGU | 93.2 nM | 96.5 nM |  |  |
| UUUUCUUUUGUGAGGAUAUACUUGUUUUUUUUUUUGUAGAAGGCACAUGAGGAUCACCCAUGUUUUCUUUCCUG |  |  | 17 nM | 19.8 nM |
| AACAUGAGGAUCACCCAUGUCCCACCAGAAGGCUGGCGGUCGUGAGAAAGGCCACGACAAAUAACAGAGGAUAUGGUGAAUGCA | 101 nM | 19.1 nM |  |  |
| AACAAUCUAUCUGAGGAUAUUAUGAAAUAAACAUGAGGAUCACCCAUGUGCAGGAAAACUGCAUAUGAGAAGGCAGAUAGAUUGA | 428 nM | 18.5 nM |  |  |
| GGAUAGGACAGAGGAUAUACGUGCUAGAGAUACUAGCAAAAUUUCCUCACAUGAGGAUCACCCAUGUAGAAGGCUGUCCUAUCA |  |  | 16.7 nM | 380 nM |
| UAUAUUUAUGUAGGAUAUGGUAUAUAAAAUAUACCAGAAGGACAUGAGGAUCACCCAUGUAUGAAAUUCCAUAAUUACCGUGUA |  |  | 9.98 nM | 11.3 nM |
| CCUCGACAUGAGGAUCACCCAUGUCAGGAUAUUGUGUUUCGGGUUUUUUACCUUUAGGCAAGAAGGGAUGUGUG |  |  | 15.8 nM | 22.4 nM |
| UUGGACGUCGUAGGAUAUGUAGGAUAUUCCUACAUGAGGAUCACCCAUGUUGACAUGGAAGAAGGACAGAAGGACUAUGUCCAU | 195 nM | 8.53 nM |  |  |
| AGUGUCGGCACAGGAUAUGAGAUGCCGGCAGACAUGAGGAUCACCCAUGUAAGCGAACCAGGCAGUCAGAAGGGUGAUCGACGA | 119 nM | 26.9 nM |  |  |
| UUACAGCAAGGAUAUACGGGCUGUGCUUUUCAUUUCUUACAACAUGAGGAUCACCCAUGUAGAAGGUGCAACUU |  |  | 34.8 nM | 63.3 nM |
| UAUGUGUCAGGAUAUUAAUUAUUGGAGAAUGUGACGAUGAUUAAGAAGGGACAUGAGGAUCACCCAUGUUCAUC |  |  | 20.4 nM | 33.6 nM |
| AAUUUUUAACAGAAGGCGUUUAUAUUUAAGUUACGAGGAUAUGUAUAACAUGAGGAUCACCCAUGUAACAUGGAUAUUUAAUAA | 10.3 nM | 8.49 nM |  |  |
| UCUGGUCGAGGAUAUGCAAUCGUGCUUCGGCACGUAAGAUCACAUGAGGAUCACCCAUGUAGAAGGCGACCAGA |  |  | 22.3 nM | 78.3 nM |
| UGUCGGAGCAGAGGAUAUUACAUGAGGAUCACCCAUGUAUGAACCAAUAGCUGGAAACAGCAAUGUAAGAAGGCUGCUCCGAGA |  |  | 13.3 nM | 196 nM |
| CCCUCACAUGAGGAUCACCCAUGUUAGGAUAUCUACCAGGAGCUUUGAAUUGCCCAACGGAGAAGGAACGUGCA |  |  | 16.9 nM | 17.4 nM |
| UCAGUAGAGUCAGGAUAUACGUCCAAAUUUCCUCACAUGAGGAUCACCCAUGUAGAAGGGACUCUACUGUAAGUCGGAAACGAC |  |  | 7.42 nM | 31 nM |
